Data set [1] in a line: Drug level in C57BL/6J mouse serum assessed as metabolite formation treated with 4-(4-Methoxyphenyl)-8-methyl-5,6,7,8-tetrahydroquinazolin-2-amine at 20 mg/kg, po by LC-MS/MS analysis. Type of data set: ADME, organism-based. The conditions noted are these: in vivo. Summed up:
(§1)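 After a single 20 mg/kg oral dose in fasted male C57BL/6J mice (n=5 per time point), the demethylated metabolite was measured by LC-MS/MS (m/z 256.1→240.1) in serum and brain homogenate up to 24 h. Metabolite/parent AUC ratio was derived.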

Data set [2] is described as follows: Drug level in C57BL/6J mouse brain assessed as metabolite formation treated with 4-(4-Methoxyphenyl)-8-methyl-5,6,7,8-tetrahydroquinazolin-2-amine at 20 mg/kg, po by LC-MS/MS analysis. The data set is classed as ADME, organism-based. The conditions noted are these: in vivo. A digest of the protocol: as §1

Consider `CC1CCCc2c(-c3ccc(O)cc3)nc(N)nc21` (configuration not stated), for which the Drug metabolism result in data set [1] and in data set [2] was “Metabolite_Detected” throughout.
